Data as given in ChEMBL document CHEMBL4311965, “Antimicrobial activity of amphipathic α,α-disubstituted β-amino amide derivatives against ESBL - CARBA producing multi-resistant bacteria; effect of halogenation, lipophilicity and cationic character” (Eur J Med Chem, 2019).
Values after ≈ are worked out from the molar mass of the structure shown.

Assays:
[1] = test system: Staphylococcus aureus; test: Antibacterial activity against Staphylococcus aureus ATCC 9144 cultured in MHB medium assessed as no bacterial growth incubated at 37 degC for 24 hrs by microdilution susceptibility test; format: functional; settings: ATCC 9144, 24 h
In short: (§1)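 Broth microdilution per CLSI M07-A9 with modifications. Inoculum about 2.5–3 x 10⁴ cells/mL in Mueller-Hinton broth, mixed 1:1 with test derivative. DMSO stocks diluted in double-distilled water, final DMSO <1%. Incubation 24 h at 37 °C (20 °C for C. glutamicum). Growth and sterility controls included; oxytetracycline reference.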

[2] = test system: Pseudomonas aeruginosa; test: Antibacterial activity against Pseudomonas aeruginosa PA01 DSM 19880 (ATCC 15692) cultured in MHB medium assessed as no bacterial growth incubated at 37 degC for 24 hrs by microdilution susceptibility test; format: functional; settings: PAO1 DSM 19880 (ATCC 15692); in short: as §1
[3] = test system: HepG2; test: Cytotoxicity against human HepG2 cells assessed as reduction in cell viability incubated for 4 hrs by CellTiter 96 Aqueous One Solution Reagent based assay; settings: HepG2, 4 h
In short: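 HepG2 and MRC-5 cells seeded at 35 000 and 15 000 cells/well respectively, then held overnight at 37 °C, 5% CO₂. Compounds in serum-free MEM Earle's applied for 4 h. MTS reagent (CellTiter 96 AQueous One) added for a further 1 h, absorbance read at 485 nm. Survival expressed relative to medium (negative) and Triton X-100 (positive) controls.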

[4] = Selectivity index, ratio of EC50 for hemolytic activity against human RBC to MIC for antibacterial activity against Staphylococcus aureus ATCC 9144; format: toxicity; settings: human red blood cells (RBC)
In short: (§2)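 Selectivity index is the RBC haemolysis EC50 divided by the MIC against the E. coli or S. aureus reference strain.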

[5] = Selectivity index, ratio of EC50 for hemolytic activity against human RBC to MIC for antibacterial activity against Escherichia coli ATCC 25922; format: toxicity; settings: human red blood cells (RBC); in short: as §2
[6] = test system: Staphylococcus aureus; test: Antibacterial activity against multidrug-resistant Staphylococcus aureus N315 cultured in MHB medium assessed as reduction in bacterial growth incubated for 24 hrs by microdilution susceptibility test; format: functional; settings: N315, 24 h
In short: (§3)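 Broth microdilution per CLSI M07-A9 (modified). Working solutions made from concentrated DMSO stocks kept at r.t., diluted in double-distilled water, final DMSO <1%. Inoculum 1–1.2 x 10⁶ cells/mL in Mueller-Hinton broth, mixed 1:1 with compound. 37 °C, 24 h, four parallels. Read as OD₆₀₀. Where precipitation left residual OD, the point of major OD decrease was taken as the inhibitory concentration.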

[7] = test system: Staphylococcus aureus; test: Antibacterial activity against multidrug-resistant Staphylococcus aureus WIS cultured in MHB medium assessed as reduction in bacterial growth incubated for 24 hrs by microdilution susceptibility test; format: functional; in short: as §3
[8] = test system: Enterococcus faecium; test: Antibacterial activity against multidrug-resistant Enterococcus faecium 50673722 cultured in BHIB medium assessed as reduction in bacterial growth incubated for 24 hrs by microdilution susceptibility test; format: functional; settings: Enterococcus faecium, 50673722, 24 h
In short: (§4)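 Enterococci grown in Brain Heart Infusion broth, otherwise broth microdilution per CLSI M07-A9 (modified). Concentrated DMSO stocks kept at r.t. and diluted in double-distilled water, final DMSO <1%. Inoculum 1–1.2 x 10⁶ cells/mL mixed 1:1 with compound. 37 °C, 24 h, four parallels. OD₆₀₀ read-out, lowest concentration with no growth.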

[9] = test system: Enterococcus faecium; test: Antibacterial activity against multidrug-resistant Enterococcus faecium 50901530 cultured in BHIB medium assessed as reduction in bacterial growth incubated for 24 hrs by microdilution susceptibility test; format: functional; settings: Enterococcus faecium, 50901530, 24 h; in short: as §4
[10] = test system: Enterococcus faecium; test: Antibacterial activity against multidrug-resistant Enterococcus faecium TUH50-22 cultured in BHIB medium assessed as reduction in bacterial growth incubated for 24 hrs by microdilution susceptibility test; format: functional; settings: TUH50-22, 24 h; in short: as §4
[11] = test system: Escherichia coli; test: Antibacterial activity against multidrug-resistant Escherichia coli 50639799 producing Verona integron encoded metallo beta-lactamse-29 cultured in MHB medium assessed as reduction in bacterial growth incubated for 24 hrs by microdilution susceptibility test; format: functional; settings: Escherichia coli, 50639799, 24 h; in short: as §3
[12] = test system: Escherichia coli; test: Antibacterial activity against multidrug-resistant Escherichia coli 50857972 producing imipenem-type carbapenemase-26 cultured in MHB medium assessed as reduction in bacterial growth incubated for 24 hrs by microdilution susceptibility test; format: functional; settings: Escherichia coli, 50857972, 24 h; in short: as §3
[13] = test system: Pseudomonas aeruginosa; test: Antibacterial activity against multidrug-resistant Pseudomonas aeruginosa K34-7 producing Verona integron encoded metallo beta-lactamse-2 cultured in MHB medium assessed as reduction in bacterial growth incubated for 24 hrs by microdilution susceptibility test; format: functional; settings: K34-7, 24 h; in short: as §3
[14] = test system: Pseudomonas aeruginosa; test: Antibacterial activity against multidrug-resistant Pseudomonas aeruginosa K44-24 producing imipenem-type carbapenemase-14 cultured in MHB medium assessed as reduction in bacterial growth incubated for 24 hrs by microdilution susceptibility test; format: functional; settings: K44-24, 24 h; in short: as §3
[15] = test system: Pseudomonas aeruginosa; test: Antibacterial activity against multidrug-resistant Pseudomonas aeruginosa 50692172 producing New Delhi metallo-beta-lactamase-1 cultured in MHB medium assessed as reduction in bacterial growth incubated for 24 hrs by microdilution susceptibility test; format: functional; settings: Pseudomonas aeruginosa, 50692172, 24 h; in short: as §3
[16] = test system: Klebsiella pneumoniae; test: Antibacterial activity against multidrug-resistant Klebsiella pneumoniae K66-45 producing New Delhi metallo-beta-lactamase-1 cultured in MHB medium assessed as reduction in bacterial growth incubated for 24 hrs by microdilution susceptibility test; format: functional; settings: K66-45, 24 h; in short: as §3
[17] = test system: Klebsiella pneumoniae; test: Antibacterial activity against multidrug-resistant Klebsiella pneumoniae 50667959 producing Verona integron encoded metallo beta-lactamse-1 cultured in MHB medium assessed as reduction in bacterial growth incubated for 24 hrs by microdilution susceptibility test; format: functional; settings: Klebsiella pneumoniae, 50667959, 24 h; in short: as §3
[18] = Drug metabolism in Sprague-Dawley rat liver microsomes assessed as CYP450-mediated 2-[[2-(aminomethyl)-3-[3,5-bis(trifluoromethyl)phenyl]-2-[[3,5-bis(trifluoromethyl)phenyl]methyl]propanoyl]amino]acetic acid formation incubated up to 3 hrs in presence of NADPH regenerating system by RP-HPLC-MS analysis; format: ADME
In short: (§5)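 Substrate at 1 µL of 100 µM aqueous stock in 100 mM potassium phosphate, pH 7.4, with NADPH regenerating system. Pooled male Sprague–Dawley rat liver microsomes (20 mg/mL stock) added, then incubated at 37 °C. Sampled at 0–180 min and quenched with cold methanol containing propranolol internal standard. Analysed by RP-HPLC–HRMS in positive ESI mode. Metabolites confirmed by HCD MS2. Triplicate incubations.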

[19] = Aqueous solubility of the compound in DMSO; format: physicochemical
[20] = Drug metabolism in Sprague-Dawley rat liver microsomes assessed as CYP450-mediated deaminated form of N-(2-aminoethyl)-2-(aminomethyl)-3-(4-fluoro-1-naphthyl)-2-[(4-fluoro-1-naphthyl)methyl]propanamide metabolite formation incubated up to 3 hrs in presence of NADPH regenerating system by RP-HPLC-MS analysis; format: ADME; in short: as §5

In the case of NCCNC(=O)C(CN)(Cc1cc(C(F)(F)F)cc(C(F)(F)F)c1)Cc1cc(C(F)(F)F)cc(C(F)(F)F)c1, the MIC [1] is reported as 4 µg/mL (≈ 6.86 µM), the MIC [2] is reported as 4 µg/mL (≈ 6.86 µM) and the EC50 [3] is reported as 11 µg/mL (≈ 18.9 µM). It also gave a selectivity ratio [4] of 12, a selectivity ratio [5] of 12 and an MIC [6] of 16 µg/mL (≈ 27.4 µM). For the same compound, the MIC [7] was 16 µg/mL (≈ 27.4 µM), the MIC [8] was 8 µg/mL (≈ 13.7 µM) and the MIC [9] was 4 µg/mL (≈ 6.86 µM). It also gave an MIC [10] of 8 µg/mL (≈ 13.7 µM), an MIC [11] of 16 µg/mL (≈ 27.4 µM) and an MIC [12] of 8 µg/mL (≈ 13.7 µM). It also gave an MIC [13] greater than 32 µg/mL, an MIC [14] greater than 32 µg/mL and an MIC [15] of 32 µg/mL (≈ 54.8 µM). The MIC [16] was 32 µg/mL (≈ 54.8 µM), the MIC [17] was 16 µg/mL (≈ 27.4 µM) and the Drug metabolism [18] was “Metabolite_Notdetected”. The solubility [19] was “Soluble”.
With NCCNC(=O)C(CN)(Cc1ccc(F)c2ccccc12)Cc1ccc(F)c2ccccc12 the MIC [1] was 4 µg/mL (≈ 8.94 µM), the MIC [2] was 8 µg/mL (≈ 17.9 µM) and the EC50 [3] was 12 µg/mL (≈ 26.8 µM). For the same compound, the selectivity ratio [4] was 19, the selectivity ratio [5] was 19 and the MIC [6] was 16 µg/mL (≈ 35.8 µM). For the same compound, the MIC [7] was 16 µg/mL (≈ 35.8 µM), the MIC [8] was 16 µg/mL (≈ 35.8 µM) and the MIC [9] was 16 µg/mL (≈ 35.8 µM). The MIC [10] was 8 µg/mL (≈ 17.9 µM), the MIC [11] was 16 µg/mL (≈ 35.8 µM) and the MIC [12] was 8 µg/mL (≈ 17.9 µM). The MIC [13] was greater than 32 µg/mL, the MIC [14] was 32 µg/mL (≈ 71.5 µM) and the MIC [15] was greater than 32 µg/mL. For the same compound, the MIC [16] was 8 µg/mL (≈ 17.9 µM), the MIC [17] was 8 µg/mL (≈ 17.9 µM) and the Drug metabolism [20] was “Metabolite_Detected”. For the same compound, the solubility [19] was “Soluble”.
